Results on five molecules are retold here after ChEMBL document CHEMBL1126662, “Synthesis and use of the n-bromododecane-1,12-diols as conformational probes for general anesthetic target sites” (J Med Chem, 1993).

pEC50, pKi: −log10 of the molar value. Converted amounts (≈) assume the structure as drawn.

Series [1] in a line: Inhibition constant for firefly luciferase was evaluated. Details: species or system Lampyridae. The method in brief: (§1)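 Luciferase purified from Photinus pyralis lanterns by affinity chromatography; light-emission assay at 25 ± 1 °C with 2 mM ATP, competitive versus luciferin. Diols added in ethanol (final 23 mM, also in controls). Triplicate activities at ~5 diol levels each paired with control; Ki by weighted least squares from ~15 estimates; EC50 = 2Ki at luciferin Km.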

A short description of series [2]: Concentration which inhibits luciferase activity by 50% when the luciferon concentration is at its Km. Set-up: species or system Lampyridae. The method, boiled down:
as §1

Series [3] is described as follows: Headecane/water partition coefficient expressed as the equilibrium ratio of the molar concentration in n-hexadecane to that in the buffer. The class given is physicochemical. The method, boiled down: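 Molar partition between n-hexadecane and pH 7.8 glycylglycine/MgSO4 buffer at 25 ± 1 °C; aqueous diol measured by luciferase method; at least five independent determinations per diol; mean ± SE.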

Series [4] is described as follows: Concentration which anesthetizes 50% of a population of Rana temporaria tadpoles at 20 degrees Centigrade. The class given is functional, frog. The method in brief:
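Rana temporaria tadpoles (20–25 mm) at 20 ± 1 °C, six per beaker in 7–10 beakers of tap water with graded diol. Endpoint: no reflex to gentle glass-rod tap on side or snout, tested every 15 min up to 2 h; Waud dose–response analysis. Convulsing tadpoles excluded.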

Series [5] is described as follows: Aqueous solubility in 25 mM N-glycyl-glycine and 10 mM MgSO4 (pH 7.8). The class given is physicochemical. To be noted: 25 mM N-glycyl-glycine and 10 mM MgSO4 buffer, read-out: S. The method, boiled down: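 Diol solubility measured at 25 ± 1 °C in pH 7.8 buffer (25 mM N-glycylglycine, 10 mM MgSO4), a modified Curry method; dissolved diol quantified by inhibition of firefly luciferase. Values mean ± SE.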

`OCCCCCCCCCCCCO` gave a pKi in series [1] of 6.11. In addition, the results for the pEC50 in series [2] and in series [4] were 5.81 and 4.41, respectively. Also, the Khd in series [3] is reported as 4.7. Further, in series [5], the solubility was found to be 95 µM (≈ 19.2 µg/mL).
Turning to `OCCCCCCCCCC(Br)CCO` (stereo not given), in series [1], the pKi is 6.06. Besides, the pEC50 is 5.76 in series [2] and 4.25 in series [4]. The Khd in series [3] is given as 3.1. In addition, in series [5], the solubility came to 800 µM (≈ 225 µg/mL).
The matching figures for `OCCCCCCCC(Br)CCCCO` (stereo not given): 5.43, 5.13, 4.54, 0.9 and 2340 µM (≈ 658 µg/mL).
The molecule `OCCCCCCC(Br)CCCCCO` (stereo not given) gave a pKi in series [1] of 4.84. Also, the negative logarithm of the EC50 (pEC50) in series [2] was 4.53; in series [4], 4.01. For the same molecule, in series [3], the Khd was determined as 0.32. In series [5], the solubility was determined as 2260 µM (≈ 636 µg/mL).
Molecule `OCCCCCCCCCCC(Br)CO` (stereo not given) had a negative logarithm of the Ki (pKi) in series [1] of 6.36. Besides, the pEC50 was 6.06 in series [2] and 4.47 in series [4]. Moreover, the Khd in series [3] is 13. Besides, the solubility in series [5] came out at 725 µM (≈ 204 µg/mL).

As a reminder, the pKi is the Ki on a negative log10 scale, so that one unit is a factor of ten. High values mean a low Ki, low ones a high Ki. Broadly, the pEC50 is the negative decadic logarithm of the EC50, by convention in mol/L. A lower pEC50 goes with a large EC50.
